In ChEMBL document CHEMBL1142767, “2-(2-Furanyl)-7-phenyl[1,2,4]triazolo[1,5-c]pyrimidin-5-amine analogs: highly potent, orally active, adenosine A2A antagonists. Part 1” (Bioorg Med Chem Lett, 2005) one finds Index, Ki and Activity data, which are given here for 40 molecules.

pKi: −log10 of the molar value. Activity calls are given as the source filed them.

Assay [1] concerns the target Adenosine receptors; A1 & A2a (Rattus norvegicus) (UniProt P25099+P30543).
Assay [2] has as its target Adenosine receptor A2a (Rattus norvegicus, UniProt P30543). The assay can be described thus: In vitro ability to displace [3H]SCH-58261 from A2A adenosine receptor in Rat.
Assay [3] concerns Rattus norvegicus. The assay can be described thus: Anti-cataleptic activity in Rat at oral dose of 3 mg/kg retested at 1 and 4 hr after administration; Activity Not Traced. On the set-up: dose 3 mg/kg. Type of assay: functional, organism-based. An outline of the steps:
(§1)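 Male CD rats, 200-240 g, housed 4 per cage on a 12-h light/dark cycle. Catalepsy was induced with haloperidol 1 mg/kg s.c. After 30 min, each rat was placed facing upward on a wire screen inclined at 60°, and time to move one limb was recorded (cut-off 120 s). Rats immobile >75 s received test compound orally and were retested at 1 and 4 h.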

For assay [4], the system named is Rattus norvegicus. The assay can be described thus: Anti-cataleptic activity in Rat at oral dose of 3 mg/kg retested at 4 hr after administration. Type of assay: functional. An outline of the steps: as §1
In assay [5] the test system is Rattus norvegicus. The assay can be described thus: Anti-cataleptic activity in Rat at oral dose of 3 mg/kg retested at 1 hr after administration. Type of assay: functional. In a few lines: as §1

In general, pKi refers to the negative decadic logarithm of the Ki, by convention in mol/L. Read a low pKi as a high Ki.

Sequence of Adenosine receptor A2a (P30543 whole entry): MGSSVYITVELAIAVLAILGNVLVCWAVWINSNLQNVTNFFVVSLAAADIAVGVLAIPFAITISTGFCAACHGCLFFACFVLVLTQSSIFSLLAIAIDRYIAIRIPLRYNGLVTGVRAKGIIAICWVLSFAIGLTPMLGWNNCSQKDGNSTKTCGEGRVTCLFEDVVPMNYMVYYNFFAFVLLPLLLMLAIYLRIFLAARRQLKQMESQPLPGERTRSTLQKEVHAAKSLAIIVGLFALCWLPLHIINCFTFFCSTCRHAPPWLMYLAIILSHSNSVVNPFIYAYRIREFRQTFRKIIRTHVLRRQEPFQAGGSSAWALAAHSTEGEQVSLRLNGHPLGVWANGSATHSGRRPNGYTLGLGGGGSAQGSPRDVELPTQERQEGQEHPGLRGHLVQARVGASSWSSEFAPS
Sequence of Adenosine receptors; A1 & A2a (Rattus norvegicus) (P25099 whole entry, looked up): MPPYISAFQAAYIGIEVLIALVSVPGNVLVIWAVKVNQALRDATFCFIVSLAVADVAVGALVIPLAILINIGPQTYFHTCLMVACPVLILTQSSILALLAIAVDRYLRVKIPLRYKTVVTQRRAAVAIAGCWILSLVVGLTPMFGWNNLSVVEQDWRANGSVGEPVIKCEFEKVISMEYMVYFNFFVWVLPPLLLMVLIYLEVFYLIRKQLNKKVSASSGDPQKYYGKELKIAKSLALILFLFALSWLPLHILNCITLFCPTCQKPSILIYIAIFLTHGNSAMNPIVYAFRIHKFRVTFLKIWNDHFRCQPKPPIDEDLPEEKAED
Sequence of Adenosine receptors; A1 & A2a (Rattus norvegicus) (P30543 whole entry, looked up): as the sequence (P30543 whole entry) above

In the case of `Nc1nc(-c2cccc(CN3CCN(c4ccc(Cl)c(Cl)c4)CC3)c2)cc2nc(-c3ccco3)nn12`, the Index in assay [1] worked out at 3. The pKi in assay [2] is 7.98. For the same molecule, in assay [3], the outcome was inactive.
Molecule `N#Cc1cccc(-c2cc3nc(-c4ccco4)nn3c(N)n2)c1` came in with an Index in assay [1] of 14. In assay [2], this molecule gave a negative-log Ki (pKi) of 8.27.
With `COCCOc1ccc(N2CCN(Cc3cccc(-c4cc5nc(-c6ccco6)nn5c(N)n4)c3)CC2)cc1`, the Index in assay [1] stood at 601. Also, the pKi in assay [2] is 8.55. Further, the figures for the Activity in assay [4] and in assay [5] were 65 and 40, respectively.
Turning to `COc1ccc(-c2cc3nc(-c4ccco4)nn3c(N)n2)cc1OC`, in assay [1], the Index amounted to 64. The molecule also gave a pKi in assay [2] of 8.14.
In the case of `Nc1nc(-c2cccc(CN3CCN(c4nccs4)CC3)c2)cc2nc(-c3ccco3)nn12`, the Index in assay [1] was found to be 192. In assay [2], this molecule showed a pKi of 8.62. Also, the results for the Activity in assay [4] and in assay [5] were 10 and 20, respectively.
In assay [1], `Nc1nc(-c2ccccc2)cc2nc(-c3ccco3)nn12` showed an Index of 3. This molecule also showed a pKi in assay [2] of 8.15.
On the same counts, the results for `Cc1cccc(-c2cc3nc(-c4ccco4)nn3c(N)n2)c1` are 13 and 8.43.
The molecule `COCCOc1ccc(N2CCN(Cc3cccc(-c4cc5nc(-c6ccco6)nn5c(N)n4)c3)CC2)c(F)c1` yielded an Index in assay [1] of 642. The molecule also gave a pKi in assay [2] of 8.57. In addition, the Activity in assay [4] is 0; in assay [5] it was 20.
`Cc1ccccc1-c1cc2nc(-c3ccco3)nn2c(N)n1` came in with an Index in assay [1] of 12. Moreover, the negative logarithm of the Ki (pKi) in assay [2] is 7.66.
Consider `COCCOc1c(F)cc(N2CCN(Cc3cccc(-c4cc5nc(-c6ccco6)nn5c(N)n4)c3)CC2)cc1F`, for which the Index in assay [1] is 338. For the same molecule, the negative logarithm of the Ki (pKi) in assay [2] was 8.66. Also, the Activity in assay [4] stood at 47; in assay [5], 28.
`COc1ccc(-c2cc3nc(-c4ccco4)nn3c(N)n2)c(OC)c1OC`: the Index in assay [1] amounted to 17. The molecule further gave a pKi in assay [2] of 8.35.
Consider `Nc1cccc(-c2cc3nc(-c4ccco4)nn3c(N)n2)c1`, for which the Index in assay [1] is 11. Also, in assay [2], the negative logarithm of the Ki (pKi) is 8.30.
Turning to `COc1cc(-c2cc3nc(-c4ccco4)nn3c(N)n2)cc(OC)c1OC`, in assay [1], the Index was determined as 69. Besides, in assay [2], the pKi is 8.35.
On the same counts, the results for `COc1cccc(-c2cc3nc(-c4ccco4)nn3c(N)n2)c1` are 20 and 8.30.
Turning to `COCCOc1cc(F)c(N2CCN(Cc3cccc(-c4cc5nc(-c6ccco6)nn5c(N)n4)c3)CC2)c(F)c1`, the Index in assay [1] came out at 71. The molecule further had a pKi in assay [2] of 8.19. The outcome in assay [3] was inactive.
In assay [1], `Nc1nc(-c2cccc(CN3CCC(c4ccc(F)cc4)CC3)c2)cc2nc(-c3ccco3)nn12` returned an Index of 115. Further, the negative-log Ki (pKi) in assay [2] is 8.13. The Activity in assay [4] and in assay [5] was 20 each time.
`Nc1nc(-c2cccc(CN3CCC(c4ccccc4)CC3)c2)cc2nc(-c3ccco3)nn12` displayed an Index in assay [1] of 69. Besides, the pKi in assay [2] is 8.34. Further, in assay [3], the outcome was inactive.
Regarding `COc1ccc(-c2cc3nc(-c4ccco4)nn3c(N)n2)c(OC)c1`, the Index in assay [1] was determined as 98. This molecule also showed a pKi in assay [2] of 8.54.
Consider `Nc1nc(-c2cccs2)cc2nc(-c3ccco3)nn12`, for which the Index in assay [1] was determined as 15. Further, in assay [2], the pKi was 8.36.
For `Nc1nc(-c2cccnc2)cc2nc(-c3ccco3)nn12` the same measures were 65 and 8.18.
For `Nc1nc(-c2cccc(-c3ccccc3)c2)cc2nc(-c3ccco3)nn12` the same measures were 82 and 8.26.
Take `COCCOc1ccc(N2CCN(Cc3cccc(-c4cc5nc(-c6ccco6)nn5c(N)n4)c3)CC2)cc1OC`: the Index in assay [1] amounted to 134. The molecule also had a negative-log Ki (pKi) in assay [2] of 8.48. The Activity in assay [4] is reported as 39; in assay [5], 33.
`Nc1nc(-c2ccncc2)cc2nc(-c3ccco3)nn12` had an Index in assay [1] of 66. In assay [2], this molecule gave a pKi of 8.72.
In assay [1], `COCCOc1ccc(C2CCN(Cc3cccc(-c4cc5nc(-c6ccco6)nn5c(N)n4)c3)CC2)cc1` came in with an Index of 202. This molecule also showed a pKi in assay [2] of 8.05. Further, the Activity in assay [4] and in assay [5] was 0 in each case.
On to `Nc1nc(-c2ccccn2)cc2nc(-c3ccco3)nn12`, for which the Index in assay [1] was determined as 34. Further, in assay [2], the pKi was 8.85.
For `COc1cccc(OC)c1-c1cc2nc(-c3ccco3)nn2c(N)n1`, the Index in assay [1] was 1. The molecule further showed a negative-log Ki (pKi) in assay [2] of 5.77.
`CN(CCc1ccccc1)Cc1cccc(-c2cc3nc(-c4ccco4)nn3c(N)n2)c1` showed an Index in assay [1] of 135. Besides, in assay [2], the negative-log Ki (pKi) was 8.44. In assay [3], the outcome was inactive.
The molecule `COCCOc1ccc(N2CCN(Cc3cccc(-c4cc5nc(-c6ccco6)nn5c(N)n4)c3)CC2)c(C#N)c1` came in with an Index in assay [1] of 85. In assay [2], the pKi was 8.44. Further, the outcome in assay [3] was inactive.
In assay [1], `Nc1nc(-c2cccc(CN3CCN(c4ccccc4)CC3)c2)cc2nc(-c3ccco3)nn12` had an Index of 69. Besides, the pKi in assay [2] is 8.34. Further, the result in assay [3] was inactive.
In assay [1], `COCCOc1ccc(N2CCN(Cc3cccc(-c4cc5nc(-c6ccco6)nn5c(N)n4)c3)CC2)c(Cl)c1` registered an Index of 204. Further, the pKi in assay [2] is 8.54. Moreover, the results for the Activity in assay [4] and in assay [5] were 15 and 12, respectively.
Molecule `COc1ccc(-c2cc3nc(-c4ccco4)nn3c(N)n2)cc1` came in with an Index in assay [1] of 103. In assay [2], this molecule gave a pKi of 8.14.
Regarding `COCCOc1cccc(N2CCN(Cc3cccc(-c4cc5nc(-c6ccco6)nn5c(N)n4)c3)CC2)c1`, the Index in assay [1] amounted to 115. Further, in assay [2], the pKi was 8.40. Moreover, the Activity was 53 in assay [4] and 29 in assay [5].
As to `COc1ccc(OC)c(-c2cc3nc(-c4ccco4)nn3c(N)n2)c1`, the Index in assay [1] turned out to be 65. The pKi in assay [2] was 8.35.
Consider `CC(C)c1ccc(-c2cc3nc(-c4ccco4)nn3c(N)n2)cc1`, for which, in assay [1], the Index was 31. The pKi in assay [2] is 8.33.
On the same counts, the results for `COc1cccc(-c2cc3nc(-c4ccco4)nn3c(N)n2)c1OC` are 27 and 7.66.
In the case of `COCCOc1ccc(N2CCN(Cc3cccc(-c4cc5nc(-c6ccco6)nn5c(N)n4)c3)CC2)c(C)c1`, in assay [1], the Index is 72. Besides, the pKi in assay [2] is 8.57. The outcome in assay [3] was inactive.
In assay [1], `Cc1ccc(-c2cc3nc(-c4ccco4)nn3c(N)n2)cc1` gave an Index of 19. Moreover, in assay [2], the pKi was 8.08.
In the case of `COCCOc1ccc(N2CCN(Cc3cccc(-c4cc5nc(-c6ccco6)nn5c(N)n4)c3)CC2)cc1C#N`, in assay [1], the Index was found to be 314. This molecule gave a pKi in assay [2] of 8.96. The Activity was 9 in assay [4] and 14 in assay [5].
Consider `COc1ccccc1-c1cc2nc(-c3ccco3)nn2c(N)n1`, for which, in assay [1], the Index is 27. Also, the negative logarithm of the Ki (pKi) in assay [2] is 8.37.
For `Nc1nc(-c2cccc(CO)c2)cc2nc(-c3ccco3)nn12` the same measures were 135 and 8.55.
